From ChEMBL document CHEMBL3352177, “C-glycoside mimetics inhibit glioma stem cell proliferation, migration, and invasion” (J Med Chem, 2014)

Legend:
A-431 = test: Antiproliferative activity against human A431 cells after 48 to 72 hrs by MTT assay; format: functional, cell-based
In short: (§1)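 MTT assay read 48 and 72 h after compound addition. Cell lines grown in DMEM with 10% heat-inactivated FCS, 2 mM L-glutamine, 1 mM sodium pyruvate; GBM stem cells grown as nonadherent neurospheres. IC50 by Hill equation fit; ≥3 independent experiments, each point repeated six times.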

[1] = Cytotoxicity against rat cortical neurons at 100 uM using propidium iodide by flow cytometry; conditions: cortical neurone
[2] = Antimigratory activity against human Gli7 cells on matrix containing laminin after 24 hrs by 2-D migration assay; format: functional, cell-based
In short: (§2)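 Boyden chamber 2D migration toward serum over 24 h on fibronectin, vitronectin or laminin matrix. Cells in DMEM with 0.1% BSA in the upper compartment with or without compound; 10% FCS medium below. Gli4/Gli7 taken from neurosphere cultures. Migrated cells methanol-fixed, crystal violet stained, counted at ×200. Ki from Hill equation fit; ≥3 independent experiments, each point in quadruplicate.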

[3] = Antiproliferative activity against mouse B16F10 cells after 48 to 72 hrs by MTT assay; format: functional, cell-based; conditions: B16-F10; in short: as §1
MDA-MB-231 = test: Antiproliferative activity against human MDA-MB-231 cells after 48 to 72 hrs by MTT assay; format: functional, cell-based; in short: as §1
[4] = Cytotoxicity against mouse astrocytes at 100 uM by MTT assay; format: cell-based; conditions: astrocyte
In short: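 Primary astrocytes from day-2 newborn mouse cortex, kept 21 days (nonproliferative, GFAP-positive), exposed to compound up to 100 μM; viability by MTT assay.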

[5] = Antimigratory activity against human Gli4 cells on matrix containing fibronectin after 24 hrs by 2-D migration assay; format: functional, cell-based; in short: as §2
[6] = Antimigratory activity against human Gli7 cells on matrix containing fibronectin after 24 hrs by 2-D migration assay; format: functional, cell-based; in short: as §2
[7] = Antiinvasive activity against human Gli4 cells after 48 hrs by matrigel assay; format: functional, cell-based
C6 [8] = test: Antiproliferative activity against rat C6 cells after 48 to 72 hrs by MTT assay; format: functional, cell-based; in short: as §1
SNB-75 [9] = test: Antimigratory activity against human SNB75 cells on matrix containing vitronectin after 24 hrs by 2-D migration assay; format: functional, cell-based; in short: as §2
[10] = Antiproliferative activity against human Caco2 cells after 48 to 72 hrs by MTT assay; format: functional, cell-based; conditions: Caco-2; in short: as §1
[11] = Antiproliferative activity against human HuH7 cells after 48 to 72 hrs by MTT assay; format: functional, cell-based; conditions: Huh-7; in short: as §1
[12] = Antiinvasive activity against human Gli7 cells after 48 hrs by matrigel assay; format: functional, cell-based
[13] = Antimigratory activity against human Gli4 cells on matrix containing vitronectin after 24 hrs by 2-D migration assay; format: functional, cell-based; in short: as §2
[14] = Antimigratory activity against human Gli7 cells on matrix containing vitronectin after 24 hrs by 2-D migration assay; format: functional, cell-based; in short: as §2
C6 [15] = test: Antimigratory activity against rat C6 cells on matrix containing fibronectin after 24 hrs by 2-D migration assay; format: functional, cell-based; in short: as §2
[16] = Antiproliferative activity against human Gli7 cells after 48 to 72 hrs by MTT assay; format: functional, cell-based; in short: as §1
DU-145 = test: Antiproliferative activity against human DU145 cells after 48 to 72 hrs by MTT assay; format: functional, cell-based; in short: as §1
SNB-75 [17] = test: Antiproliferative activity against human SNB75 cells after 48 to 72 hrs by MTT assay; format: functional, cell-based; in short: as §1
SNB-75 [18] = test: Antimigratory activity against human SNB75 cells on matrix containing laminin after 24 hrs by 2-D migration assay; format: functional, cell-based; in short: as §2
MDA-MB-435 = test: Antiproliferative activity against human MDA-MB-435 cells after 48 to 72 hrs by MTT assay; format: functional, cell-based; in short: as §1
[19] = Antimigratory activity against human Gli4 cells on matrix containing laminin after 24 hrs by 2-D migration assay; format: functional, cell-based; in short: as §2
SNB-75 [20] = test: Antimigratory activity against human SNB75 cells on matrix containing fibronectin after 24 hrs by 2-D migration assay; format: functional, cell-based; in short: as §2
C6 [21] = test: Antimigratory activity against rat C6 cells on matrix containing vitronectin after 24 hrs by 2-D migration assay; format: functional, cell-based; in short: as §2
[22] = Cytotoxicity against rat cortical neurons at 100 uM by MAP2 immunofluorescence assay; conditions: cortical neurone
In short: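 Rat E17 embryonic cortical neurons cultured 17 days, treated 48 h; then 5 μg/mL Hoechst 33342 and 10 μM propidium iodide for 30 min at 37 °C, PBS wash, 4% paraformaldehyde fixation. Fluorescence read on plate reader and by camera imaging; MAP2 immunofluorescence imaged; Triton X-100 (2%) control; mean % PI uptake from three wells per condition.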

C6 [23] = test: Antimigratory activity against rat C6 cells on matrix containing laminin after 24 hrs by 2-D migration assay; format: functional, cell-based; in short: as §2

For `CC1(C)O[C@@H]2[C@H](O1)[C@@H](Nc1cccc3ccccc13)[P@](=O)(c1ccccc1)O[C@@H]2[C@H]1COC(C)(C)O1`, the IC50 (A-431) was 1340 nM, the Activity [1] was “Toxic” and the Ki [2] was 100 nM. The IC50 [3] was over 100000 nM, the IC50 (MDA-MB-231) was 9810 nM and the Activity [4] was “Toxic”. It also gave a Ki [5] of 31 nM, a Ki [6] of 16 nM and a Ki [7] of 290 nM. The IC50 (C6 [8]) was 5740 nM, the Ki (SNB-75 [9]) was 100 nM and the IC50 [10] was over 100000 nM. The IC50 [11] was 6870 nM, the Ki [12] was 46 nM and the Ki [13] was 36 nM. The Ki [14] was 42 nM, the Ki (C6 [15]) was 126 nM and the IC50 [16] was 2330 nM. For the same compound, the IC50 (DU-145) was over 100000 nM, the IC50 (SNB-75 [17]) was 3410 nM and the Ki (SNB-75 [18]) was 60 nM. For the same compound, the IC50 (MDA-MB-435) was 4690 nM, the Ki [19] was 22 nM and the Ki (SNB-75 [20]) was 124 nM. The Ki (C6 [21]) was 300 nM, the Activity [22] was “Toxic” and the Ki (C6 [23]) was 77 nM.
